Structures are written as SMILES. Calls of active or inactive are those of the source. The calls are words filed in the database; no cut-off is given here.

One experiment has as its target T1, Protein ENL (Homo sapiens, UniProt Q03111).
T1 sequence (Q03111 whole entry): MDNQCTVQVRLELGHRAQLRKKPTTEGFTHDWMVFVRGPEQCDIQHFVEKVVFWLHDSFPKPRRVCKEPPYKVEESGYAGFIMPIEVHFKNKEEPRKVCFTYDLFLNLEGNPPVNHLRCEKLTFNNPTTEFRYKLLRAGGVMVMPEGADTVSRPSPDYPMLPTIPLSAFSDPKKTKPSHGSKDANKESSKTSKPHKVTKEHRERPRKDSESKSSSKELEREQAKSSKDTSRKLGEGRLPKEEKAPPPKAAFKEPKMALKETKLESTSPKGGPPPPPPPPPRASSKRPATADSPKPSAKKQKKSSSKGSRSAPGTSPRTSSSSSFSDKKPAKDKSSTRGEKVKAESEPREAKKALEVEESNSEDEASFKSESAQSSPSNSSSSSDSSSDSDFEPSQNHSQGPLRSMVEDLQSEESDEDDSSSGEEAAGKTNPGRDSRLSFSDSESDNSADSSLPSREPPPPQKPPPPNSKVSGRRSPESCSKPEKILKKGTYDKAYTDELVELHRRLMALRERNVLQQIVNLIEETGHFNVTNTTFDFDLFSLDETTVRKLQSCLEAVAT
In words: Inhibition of human His-ENL YEATS domain and biotinylated H3K9ac peptide interaction by AlphaScreen assay.

The target in experiment [1] is T2, YEATS domain-containing protein 4 (Homo sapiens, UniProt O95619). The experiment in a line: Inhibition of human His-GAS41 YEATS domain and biotinylated H3K27ac peptide interaction at 20 uM by AlphaScreen assay. (In general: In Alpha technology, singlet oxygen from a donor bead excites a nearby acceptor bead.)
Experiment [2] concerns the target T2, YEATS domain-containing protein 4. The experiment in a line: Inhibition of human His-GAS41 YEATS domain and biotinylated H3K27ac peptide interaction by AlphaScreen assay. In short, it runs like this:
(§1)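 His-tagged YEATS domains were expressed in E. coli Rosetta-2 (DE3) pLysS and purified on Ni-NTA. Partners were biotinylated peptide on streptavidin donor and Ni2+-chelate acceptor beads: AF9 30 nM with H3K9ac, GAS41 100 nM with H3K27ac, YEATS2 100 nM with H3K27cr. Peptides at 30 nM, buffer 50 mM HEPES pH 7.4, 100 mM NaCl, 0.1% BSA, 0.05% CHAPS. Thirteen-point 3-fold series from 54 μM to 0.1 nM, 4–6 replicates, signal normalised to no-compound control, four-parameter fit.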

The target in experiment [3] is T3, YEATS domain-containing protein 2 (Homo sapiens) (UniProt Q9ULM3).
T3 sequence (whole entry): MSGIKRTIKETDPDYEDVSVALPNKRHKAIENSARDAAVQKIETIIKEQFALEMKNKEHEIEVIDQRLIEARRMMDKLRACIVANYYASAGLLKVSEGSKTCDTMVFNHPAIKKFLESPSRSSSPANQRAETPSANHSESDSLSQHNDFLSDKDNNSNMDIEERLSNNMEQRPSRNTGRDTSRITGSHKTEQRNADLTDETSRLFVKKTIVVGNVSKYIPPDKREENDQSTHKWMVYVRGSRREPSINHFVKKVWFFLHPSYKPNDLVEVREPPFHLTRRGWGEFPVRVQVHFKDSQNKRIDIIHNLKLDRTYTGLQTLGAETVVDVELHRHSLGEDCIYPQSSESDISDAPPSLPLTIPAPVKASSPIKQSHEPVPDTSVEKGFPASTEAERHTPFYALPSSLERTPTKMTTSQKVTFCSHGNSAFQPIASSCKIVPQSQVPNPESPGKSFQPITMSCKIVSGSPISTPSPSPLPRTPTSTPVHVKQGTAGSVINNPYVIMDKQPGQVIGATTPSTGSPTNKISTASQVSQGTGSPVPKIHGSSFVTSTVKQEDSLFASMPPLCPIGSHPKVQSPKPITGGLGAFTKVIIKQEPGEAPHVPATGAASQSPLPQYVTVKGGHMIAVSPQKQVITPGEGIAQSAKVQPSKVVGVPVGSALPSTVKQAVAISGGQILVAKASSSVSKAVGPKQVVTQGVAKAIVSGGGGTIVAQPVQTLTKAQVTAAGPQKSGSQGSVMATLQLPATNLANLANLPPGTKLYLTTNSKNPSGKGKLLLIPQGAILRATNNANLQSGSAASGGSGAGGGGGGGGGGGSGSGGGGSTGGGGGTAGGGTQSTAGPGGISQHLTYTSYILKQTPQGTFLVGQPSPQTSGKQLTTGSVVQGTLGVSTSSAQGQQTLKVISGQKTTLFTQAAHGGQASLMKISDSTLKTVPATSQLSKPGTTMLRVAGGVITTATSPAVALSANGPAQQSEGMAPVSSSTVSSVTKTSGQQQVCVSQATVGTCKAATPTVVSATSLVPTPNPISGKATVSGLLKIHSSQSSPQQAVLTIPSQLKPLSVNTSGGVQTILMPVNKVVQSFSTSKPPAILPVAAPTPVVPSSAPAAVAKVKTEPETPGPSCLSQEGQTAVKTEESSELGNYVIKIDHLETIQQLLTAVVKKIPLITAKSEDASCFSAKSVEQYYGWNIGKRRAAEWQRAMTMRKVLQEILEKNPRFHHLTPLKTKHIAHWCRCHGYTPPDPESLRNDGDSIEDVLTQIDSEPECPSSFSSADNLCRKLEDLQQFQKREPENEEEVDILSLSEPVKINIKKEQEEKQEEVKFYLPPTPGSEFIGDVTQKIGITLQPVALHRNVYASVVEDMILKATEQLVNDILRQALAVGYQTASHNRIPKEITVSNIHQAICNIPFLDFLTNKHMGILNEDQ
In words: Inhibition of human His-YEATS2 YEATS domain and biotinylated […] peptide interaction at 20 uM by AlphaScreen assay.

For experiment [4], the target named is T4, Protein AF-9 (Homo sapiens) (UniProt P42568).
T4 sequence (whole entry): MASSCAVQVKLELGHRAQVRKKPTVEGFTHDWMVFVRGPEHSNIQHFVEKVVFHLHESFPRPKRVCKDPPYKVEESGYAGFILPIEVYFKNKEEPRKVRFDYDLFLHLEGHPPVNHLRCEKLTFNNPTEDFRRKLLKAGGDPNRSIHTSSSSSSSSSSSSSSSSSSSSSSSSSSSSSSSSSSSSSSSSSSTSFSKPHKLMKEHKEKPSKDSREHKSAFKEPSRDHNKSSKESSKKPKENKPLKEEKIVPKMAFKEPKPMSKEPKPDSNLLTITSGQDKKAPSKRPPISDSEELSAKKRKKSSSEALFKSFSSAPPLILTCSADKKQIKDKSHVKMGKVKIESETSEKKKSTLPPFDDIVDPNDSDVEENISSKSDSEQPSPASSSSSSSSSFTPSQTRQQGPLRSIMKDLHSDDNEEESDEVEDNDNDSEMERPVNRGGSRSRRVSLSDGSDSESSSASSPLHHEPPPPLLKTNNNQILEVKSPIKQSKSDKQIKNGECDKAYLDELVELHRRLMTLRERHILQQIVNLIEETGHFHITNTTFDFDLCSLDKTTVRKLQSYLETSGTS
The experiment in a line: Inhibition of human His-AF9 YEATS domain and biotinylated H3K9ac peptide interaction at 20 uM by AlphaScreen assay.

Experiment [5] concerns the target T5, YEATS domain-containing protein 2 (Homo sapiens, UniProt Q9ULM3).
T5 sequence (Q9ULM3 whole entry): T3 sequence (whole entry)
The experiment in a line: Inhibition of human His-YEATS2 YEATS domain and biotinylated […] peptide interaction by AlphaScreen assay. The method in brief:
as §1

Another experiment addresses T6, Protein AF-9 (Homo sapiens, UniProt P42568).
T6 sequence (P42568 whole entry): T4 sequence (whole entry)
In words: Inhibition of human His-AF9 YEATS domain and biotinylated H3K9ac peptide interaction by AlphaScreen assay.

In experiment [6] the target is T7, Protein ENL (Homo sapiens) (UniProt Q03111).
T7 sequence (whole entry): T1 sequence (Q03111 whole entry)
In words: Inhibition of human His-ENL YEATS domain and biotinylated H3K9ac peptide interaction at 5 uM by AlphaScreen assay.

The species named for a further experiment is Homo sapiens. In words: Selectivity ratio of IC50 for human His-AF9 YEATS domain to IC50 for human His-ENL YEATS domain.

T2 sequence (O95619 whole entry, the tested form may be a part): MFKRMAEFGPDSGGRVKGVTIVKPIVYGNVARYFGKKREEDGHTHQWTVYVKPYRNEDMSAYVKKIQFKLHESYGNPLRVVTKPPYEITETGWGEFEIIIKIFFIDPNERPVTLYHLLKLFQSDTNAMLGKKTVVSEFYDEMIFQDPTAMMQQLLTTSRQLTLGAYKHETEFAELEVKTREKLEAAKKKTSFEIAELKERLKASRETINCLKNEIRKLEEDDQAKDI

By IC50 is commonly meant the concentration that inhibits the measured activity by half. A low value points to greater potency in that assay. Regarding `O=C(NCc1ccc(CNc2nc(F)ccc2F)cc1)c1ccc2nncn2c1`, the IC50 against Protein ENL was more than 2000 nM.
In the case of `CC1CCN1Cc1ccc(CNC(=O)c2ccc3nncn3c2)cc1` (stereo not drawn), on Protein ENL, the IC50 was 185 nM.
Take `O=C(NCc1cccc(CN2CCC2)c1)c1ccc2nncn2c1`: the 50% inhibitory concentration (IC50) against Protein ENL was found to be 202 nM.
`O=C(NCc1ccc(CN2CCC2)cc1)c1ccc2ncnn2c1` yielded an IC50 at Protein ENL of more than 5000 nM.
On to `CC(C)C1CCN1Cc1ccc(CNC(=O)c2ccc3nncn3c2)cc1` (stereo not drawn), for which, on Protein ENL, it took 266 nM to reach half-maximal inhibition (IC50).
`O=C(NCc1ccc(CNc2ncc(F)cn2)cc1)c1ccc2nncn2c1`: the inhibition entry in experiment [1], in [3] and in experiment [4] was “Active” throughout. Moreover, the IC50 was more than 54000 nM in experiment [2], more than 54000 nM in experiment [5] and 729 nM at Protein AF-9.
Consider `CC(C)(C)C1CCN1Cc1ccc(CNC(=O)c2ccc3nncn3c2)cc1` (stereo not drawn), for which the concentration for half-maximal inhibition (IC50) against Protein ENL was 264 nM. This counts as sub-micromolar.
As to `CC(NC(=O)c1ccc2nncn2c1)c1ccc(CN2CCC2)cc1` (stereo not drawn), the IC50 against Protein ENL is more than 1000 nM.
With `O=C(NCc1ccc(CN2CCOCC2)cc1)c1ccc2nncn2c1`, at Protein ENL, half-maximal inhibition (IC50) required 891 nM.
Turning to `O=C(NCc1ccc(CN2CCC2)cc1)c1ccc2nncn2c1`, the inhibition result in [1], in experiment [3] and in [4] was “Active” in each case. Further, the IC50 in [2] is more than 54000 nM; in [5], 18500 nM.
Regarding `CSc1ccc(CNC(=O)c2ccc3nncn3c2)cc1`, the inhibition result in [1], in experiment [3], in experiment [4] and in experiment [6] was “Active” each time. Besides, the IC50 in experiment [2] is more than 54000 nM; in [5], more than 54000 nM; on Protein AF-9, 1850 nM; at Protein ENL, 230 nM. In addition, the Ratio in the experiment listed under Homo sapiens is 4.
Turning to `O=C(NCc1ccc(CN2CCCCC2)cc1)c1ccc2nncn2c1`, the IC50 against Protein ENL came out at 636 nM.
In the case of `O=C(NCc1ccc(CNc2ccc(F)cn2)cc1)c1ccc2nncn2c1`, the IC50 on Protein ENL was more than 5000 nM.
On to `Cc1cc2ncc(C(=O)NCc3ccc(CN4CCC4)cc3)cn2n1`, for which the half-inhibitory concentration (IC50) at Protein ENL was more than 5000 nM.
As to `O=C(NCc1ccc(CN2CCC2)cc1)c1ccn2cnnc2c1`, the IC50 on Protein ENL is more than 5000 nM.
Consider `CC(C)c1cnc(NCc2ccc(CNC(=O)c3ccc4nncn4c3)cc2)nc1`, for which the IC50 on Protein ENL was more than 1000 nM.
